In ChEMBL document CHEMBL1772969, “Synthesis, structure-activity relationship, and antimalarial activity of ureas and thioureas of 15-membered azalides” (J Med Chem, 2011):
Calls of active or inactive are those of the source. No cut-off for these calls is given here.

What was measured:
Plasmodium berghei [1] = assay: Antiplasmodial activity against Plasmodium berghei KBG-173 infected in sc dosed mouse administered bid for 3 days; type: functional
Outline: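 Male mice (24-30 g) were infected ip with 5 × 10⁶ P. berghei KBG-173-infected erythrocytes. Drug suspended in palm/peanut oil was given sc twice daily on days 3-5 post-infection at 160, 40 or 10 mg/kg per dose, 0.01 mL/g, in groups of 4-5. Blood films were taken day 6, then biweekly to day 31. Mice smear-negative on day 31 were counted cured. CD50 is the daily dose curing 50%.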

Plasmodium berghei [2] = assay: Antiplasmodial activity against Plasmodium berghei KBG-173 infected in mouse assessed as mouse without parasitemia at 60 mg/kg, sc bid for 3 days measured on day 31; type: functional, organism-based; parameters: dose 60 mg/kg
Outline: (§1)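 P. berghei KBG-173: 5 × 10⁶ infected erythrocytes injected intraperitoneally into male mice (24–30 g); parasitemia 1.0–3.7% by day 3. Oil suspension given subcutaneously twice daily at 160, 40 or 10 mg/kg on days 3–5 postinfection (totals 960/240/60 mg/kg); 4–5 mice per group. Blood films on day 6, then biweekly to day 31; film-negative on day 31 counted as cured.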

Plasmodium falciparum [3] = assay: Antimalarial activity against multidrug-resistant Plasmodium falciparum TM91C235 after 48 hrs by [3H]hypoxanthine incorporation assay; type: functional, organism-based
Outline: (§2)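 [3H]hypoxanthine incorporation assay (Desjardins method, Milhous modification) with 48 h drug exposure. Compounds and controls were 2-fold diluted across 11 concentrations. IC50 was fitted by nonlinear logistic dose-response. Values are averaged where multiple results were generated, with relative errors usually <30%.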

Plasmodium falciparum [4] = assay: Antimalarial activity against chloroquine-sensitive Plasmodium falciparum D6 after 48 hrs by [3H]hypoxanthine incorporation assay; type: functional, organism-based; outline: as §2
Plasmodium falciparum [5] = assay: Antimalarial activity against chloroquine/pyrimethamine-resistant Plasmodium falciparum W2 after 48 hrs by [3H]hypoxanthine incorporation assay; type: functional, organism-based; outline: as §2
THP-1 = assay: Cytotoxicity against human THP1 cells after 1 to 4 hrs by MTS assay; type: cell-based
Outline: (§3)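 HepG2 and THP-1 cells grown in RPMI 1640 with 10% FBS at 37 °C, 5% CO₂, and passaged twice weekly. Compounds applied as continuous exposure. Viability read by MTS reagent, 1–4 h incubation, absorbance at 490 nm; IC₅₀ derived.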

HepG2 = assay: Cytotoxicity against human HepG2 cells after 1 to 4 hrs by MTS assay; type: cell-based; outline: as §3
[6] = Half life in human liver microsomes at 1 uM by LCMS analysis; type: ADME, Microsome
Outline: (§4)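 Compound at 1 μM final with 0.5 mg/mL pooled human or mouse liver microsomes, 1.3 mM NADP, 3.3 mM MgCl₂, 0.1 M PBS pH 7.4. Reaction started with 1 U/mL G6PD, shaken at 37 °C. Aliquots quenched with cold acetonitrile at 0, 10, 20, 30 and 60 min and quantified by LCMS. t₁/₂ taken from log plot of total ion chromatogram area remaining.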

[7] = Half life in mouse liver microsomes at 1 uM by LCMS analysis; type: ADME, Microsome; outline: as §4
[8] = Apparent volume of distribution during terminal phase in Sprague-Dawley rat at 10 mg/kg, iv and 30 mg/kg, po; type: ADME, organism-based; conditions: in vivo, read-out: Vz/F
Outline: (§5)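 Male Sprague-Dawley rats (250–300 g), crossover design. Dosed 10 mg/kg iv, then 2-day washout, then 30 mg/kg oral (free base equivalent), formulated in 1%/20% Encapsin (w/v) and saline. Blood sampled up to 24 h and analysed by LC-MS/MS. Clearance and terminal-phase Vd based on blood concentration.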

[9] = Blood clearance in Sprague-Dawley rat at 10 mg/kg, iv and 30 mg/kg, po; type: ADME, organism-based; conditions: whole blood; outline: as §5
[10] = Half life in Sprague-Dawley rat at 10 mg/kg, iv and 30 mg/kg, po; type: ADME, organism-based; conditions: in vivo; outline: as §5
[11] = Oral bioavailability in Sprague-Dawley rat at 30 mg/kg; type: ADME, organism-based; conditions: in vivo; outline: as §5
Plasmodium berghei [12] = assay: Antiplasmodial activity against Plasmodium berghei KBG-173 infected in mouse assessed as mouse without parasitemia at 240 mg/kg, sc bid for 3 days measured on day 31; type: functional, organism-based; parameters: dose 240 mg/kg; outline: as §1
Plasmodium berghei [13] = assay: Antiplasmodial activity against Plasmodium berghei KBG-173 infected in mouse assessed as mouse without parasitemia at 960 mg/kg, sc bid for 3 days measured on day 31; type: functional, organism-based; parameters: dose 960 mg/kg; outline: as §1

Structure (SMILES)	CD50 (Plasmodium berghei [1]) [mg/kg]	Activity (Plasmodium berghei [2])	IC50 (Plasmodium falciparum [3]) [nM]	IC50 (Plasmodium falciparum [4]) [nM]	IC50 (Plasmodium falciparum [5]) [nM]	IC50 (THP-1) [nM]	IC50 (HepG2) [nM]	half-life at 1 µM [6] [h]	half-life at 1 µM [7] [h]	Vd/F [8] [L/kg]	clearance [9] [mL/min/kg]	half-life [10] [h]	bioavailability [11] [%]	Activity (Plasmodium berghei [12])	Activity (Plasmodium berghei [13])
CC[C@H]1OC(=O)[C@H](C)[C@@H](O[C@H]2C[C@@](C)(OC)[C@@H](O)[C@H](C)O2)[C@H](C)[C@@H](O[C@@H]2O[C@H](C)C[C@H](N(C)C)[C@H]2O)[C@](C)(O)C[C@@H](C)CN(CCCNC(=S)NCCCc2ccccc2)[C@H](C)[C@@H](O)[C@]1(C)O	780	inactive	82	107	85	15000	22000	> 2	> 2	2.6	2.3	13.4	1.3	–	–
CC[C@H]1OC(=O)[C@H](C)[C@@H](O[C@H]2C[C@@](C)(OC)[C@@H](O)[C@H](C)O2)[C@H](C)[C@@H](O[C@@H]2O[C@H](C)C[C@H](N(C)C)[C@H]2O)[C@](C)(O)C[C@@H](C)CN(CCCN(CCC#N)C(=O)NC(C)c2cccc3ccccc23)[C@H](C)[C@@H](O)[C@]1(C)O (some centres undefined)	510	–	97	200	136	40000	48000	> 2	> 2	–	–	–	–	inactive	–
CC[C@H]1OC(=O)[C@H](C)[C@@H](O[C@H]2C[C@@](C)(OC)[C@@H](O)[C@H](C)O2)[C@H](C)[C@@H](O[C@@H]2O[C@H](C)C[C@H](N(C)C)[C@H]2O)[C@](C)(O)C[C@@H](C)CN(CCCNC(=O)Nc2cccc3ccccc23)[C@H](C)[C@@H](O)[C@]1(C)O	150	–	131	215	173	> 50000	> 50000	> 2	> 2	–	–	–	–	–	–
CC[C@H]1OC(=O)[C@H](C)[C@@H](O[C@H]2C[C@@](C)(OC)[C@@H](O)[C@H](C)O2)[C@H](C)[C@@H](O[C@@H]2O[C@H](C)C[C@H](N(C)C)[C@H]2O)[C@](C)(O)C[C@@H](C)CN(CCCNC(=S)NCCc2ccccc2)[C@H](C)[C@@H](O)[C@]1(C)O	780	inactive	200	215	167	23000	47000	> 2	> 2	–	–	–	–	–	–
CC[C@H]1OC(=O)[C@H](C)[C@@H](O[C@H]2C[C@@](C)(OC)[C@@H](O)[C@H](C)O2)[C@H](C)[C@@H](O[C@@H]2O[C@H](C)C[C@H](N(C)C)[C@H]2O)[C@](C)(O)C[C@@H](C)CN(CCCNC(=S)NCc2ccccc2)[C@H](C)[C@@H](O)[C@]1(C)O	285	–	156	257	121	47000	> 50000	> 2	> 2	10.4	4	30	3.4	–	–
CC[C@H]1OC(=O)[C@H](C)[C@@H](O[C@H]2C[C@@](C)(OC)[C@@H](O)[C@H](C)O2)[C@H](C)[C@@H](O[C@@H]2O[C@H](C)C[C@H](N(C)C)[C@H]2O)[C@](C)(O)C[C@@H](C)CN(CCCNC(=O)Nc2ccc3ccccc3c2)[C@H](C)[C@@H](O)[C@]1(C)O	>960	inactive	81	138	127	40000	48000	> 2	> 2	–	–	–	–	inactive	–
CC[C@H]1OC(=O)[C@H](C)[C@@H](O[C@H]2C[C@@](C)(OC)[C@@H](O)[C@H](C)O2)[C@H](C)[C@@H](O[C@@H]2O[C@H](C)C[C@H](N(C)C)[C@H]2O)[C@](C)(O)C[C@@H](C)CN(CCNC(=S)Nc2ccccc2)[C@H](C)[C@@H](O)[C@]1(C)O	–	–	113	183	443	16000	48000	> 2	> 2	–	–	–	–	–	–
CC[C@H]1OC(=O)[C@H](C)[C@@H](O[C@H]2C[C@@](C)(OC)[C@@H](O)[C@H](C)O2)[C@H](C)[C@@H](O[C@@H]2O[C@H](C)C[C@H](N(C)C)[C@H]2O)[C@](C)(O)C[C@@H](C)CN(CCCN(CCC#N)C(=S)NCCCc2ccccc2)[C@H](C)[C@@H](O)[C@]1(C)O	800	inactive	62	179	88	5000	9000	> 2	> 2	31.7	24.5	15.2	21	inactive	–
CC[C@H]1OC(=O)[C@H](C)[C@@H](O)[C@H](C)[C@@H](O[C@@H]2O[C@H](C)C[C@H](N(C)C)[C@H]2O)[C@](C)(O)C[C@@H](C)CN(CCCNC(=S)NCc2ccccc2)[C@H](C)[C@@H](O)[C@]1(C)O	–	–	1540	2040	3630	> 50000	> 50000	> 2	> 2	–	–	–	–	–	–
CC[C@H]1OC(=O)[C@H](C)[C@@H](O[C@H]2C[C@@](C)(OC)[C@@H](O)[C@H](C)O2)[C@H](C)[C@@H](O[C@@H]2O[C@H](C)C[C@H](N(C)C)[C@H]2O)[C@](C)(O)C[C@@H](C)CN(CCCNC(=S)Nc2cccc3ccccc23)[C@H](C)[C@@H](O)[C@]1(C)O	195	–	131	116	155	40000	48000	> 2	> 2	–	–	–	–	–	–
CC[C@H]1OC(=O)[C@H](C)[C@@H](O[C@H]2C[C@@](C)(OC)[C@@H](O)[C@H](C)O2)[C@H](C)[C@@H](O[C@@H]2O[C@H](C)C[C@H](N(C)C)[C@H]2O)[C@](C)(O)C[C@@H](C)CN(CCCNC(=O)NC(C)c2cccc3ccccc23)[C@H](C)[C@@H](O)[C@]1(C)O (some centres undefined)	397.5	–	107	292	106	46000	> 50000	> 2	> 2	–	–	–	–	inactive	Active
CC[C@H]1OC(=O)[C@H](C)[C@@H](O[C@H]2C[C@@](C)(OC)[C@@H](O)[C@H](C)O2)[C@H](C)[C@@H](O[C@@H]2O[C@H](C)C[C@H](N(C)C)[C@H]2O)[C@](C)(O)C[C@@H](C)CN(CCNC(=S)Nc2cccc3ccccc23)[C@H](C)[C@@H](O)[C@]1(C)O	–	–	130	225	99	9000	20000	> 2	> 2	–	–	–	–	–	–
CC[C@H]1OC(=O)[C@H](C)[C@@H](O[C@H]2C[C@@](C)(OC)[C@@H](O)[C@H](C)O2)[C@H](C)[C@@H](O[C@@H]2O[C@H](C)C[C@H](N(C)C)[C@H]2O)[C@](C)(O)C[C@@H](C)CN(CCCN(CCC#N)C(=S)NCc2ccccc2)[C@H](C)[C@@H](O)[C@]1(C)O	>960	–	126	204	139	11000	44000	> 2	> 2	–	–	–	–	–	–
CC[C@H]1OC(=O)[C@H](C)[C@@H](O[C@H]2C[C@@](C)(OC)[C@@H](O)[C@H](C)O2)[C@H](C)[C@@H](O[C@@H]2O[C@H](C)C[C@H](N(C)C)[C@H]2O)[C@](C)(O)C[C@@H](C)CN(CCNC(=O)Nc2ccc3ccccc3c2)[C@H](C)[C@@H](O)[C@]1(C)O	–	–	24	71	30	5000	9000	> 2	> 2	–	–	–	–	–	–
